Laboratory results reported in ChEMBL document CHEMBL1132302, “Identification of pharmacokinetically stable 3, 10-dibromo-8-chlorobenzocycloheptapyridine farnesyl protein transferase inhibitors with potent enzyme and cellular activities” (J Med Chem, 1999).

What was measured:
[1] = molecular target: T1, Protein farnesyltransferase (Homo sapiens, UniProt P49354+P49356); assay: Effect on Ras processing in Cos-1 monkey kidney cells expressing either H-Ras-Val 12-CVLS or H-Ras-Val12.; assay type: functional, cell-based, Cercopithecidae
In short: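 Ras processing was tested in Cos-1 monkey kidney cells transiently expressing H-Ras-Val12-CVLS or H-Ras-Val12. IC50 values are single-point determinations.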

[2] = molecular target: T1, Protein farnesyltransferase; assay: Inhibitory activity against Hras Farnesyltransferase (FPT).; assay type: protein-complex assay
[3] = system: NIH-3T3 (Mus musculus); assay: inhibition of tumor colony formation in soft agar
[4] = (§1) Area under curve was determined using 20%aqueous hydroxypropyl-beta-cyclodextrin (HPbetaCD) as vehicle. Compound was administered intravenously to nude mice at a dose of 25 mg/kg; assay type: organism-based; design: dose 25 mg/kg
In short: (§2)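 Nude mice were dosed at 25 mpk, intravenously or orally as the line states, in 20% aqueous hydroxypropyl-β-cyclodextrin or 0.4% aqueous methyl cellulose. Serum was sampled over 24 h. Each time point came from sera of different animals.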

[5] = (§3) Area under curve was determined using 20%aqueous hydroxypropyl-beta-cyclodextrin (HPbetaCD) as vehicle. Compound was administered orally to nude mice at a dose of 25 mg/kg; assay type: organism-based; design: dose 25 mg/kg; in short: as §2
[6] = system: Mus musculus; assay: (§4) Bioavailability in mouse (nude) using 20% aqueous hydroxypropyl-beta-cyclodextrin (HPbetaCD) as vehicle 25 mg/kg; assay type: organism-based
[7] = Maximum concentration (Cmax) using 20%aqueous hydroxypropyl-beta-cyclodextrin (HPbetaCD) as vehicle. compound was administered intravenously to nude mice at a dose of 25 mg/kg; assay type: ADME, organism-based; design: dose 25 mg/kg, route intravenous; conditions: mouse, in vivo, iv; in short: as §2
[8] = Maximum concentration (Cmax) using 20%aqueous hydroxypropyl-beta-cyclodextrin (HPbetaCD) as vehicle. compound was administered orally to nude mice at a dose of 25 mg/kg; assay type: ADME, organism-based; design: dose 25 mg/kg, route oral; conditions: mouse, in vivo, po; in short: as §2
[9] = (§5) Half life was administered by using 20%aqueous hydroxypropyl-beta-cyclodextrin (HPbetaCD) as vehicle to nude mice at a dose of 25mpk,; assay type: organism-based
[10] = as §4; assay type: ADME, organism-based; conditions: in vivo; for bioavailability: nude
[11] = as §1; assay type: ADME, organism-based; design: dose 25 mg/kg, route intravenous; conditions: mouse, in vivo, iv; in short: as §2
[12] = as §5; assay type: ADME, organism-based; conditions: mouse, in vivo, 25 mg/kg
[13] = as §3; assay type: ADME, organism-based; design: dose 25 mg/kg, route oral; conditions: mouse, in vivo, po; in short: as §2
[14] = molecular target: T1, Protein farnesyltransferase; assay: Inhibition of [3H]FPP incorporation into His6-H-Ras-CVLS by farnesyl transferase; assay type: protein-complex assay
[15] = Bioavailability in mouse (nude) (dose 0.4% Methylcellulose (MC) as vehicle 25 mg/kg); assay type: ADME, organism-based; conditions: in vivo
[16] = Maximum concentration (Cmax) using 0.4% Methyl cellulose (MC) as vehicle. compound was administered intravenously to nude mice at a dose of 25 mg/kg; assay type: ADME, organism-based; design: dose 25 mg/kg, route intravenous; conditions: mouse, in vivo, iv; in short: as §2
[17] = Maximum concentration (Cmax) using 0.4% Methyl cellulose (MC) as vehicle. compound was administered orally to nude mice at a dose of 25 mg/kg; assay type: ADME, organism-based; design: dose 25 mg/kg, route oral; conditions: mouse, in vivo, po; in short: as §2
[18] = Area under curve was determined using 0.4% Methyl cellulose (MC) as vehicle. Compound was administered intravenously to nude mice at a dose of 25 mg/kg; assay type: ADME, organism-based; design: dose 25 mg/kg, route intravenous; conditions: mouse, in vivo, iv; in short: as §2
[19] = Area under curve was determined using 0.4% Methyl cellulose (MC) as vehicle. Compound was administered orally to nude mice at a dose of 25 mg/kg; assay type: ADME, organism-based; design: dose 25 mg/kg, route oral; conditions: mouse, in vivo, po; in short: as §2
[20] = Area under curve was determined using 20%aqueous hydroxypropyl-beta-cyclodextrin (HPbetaCD) as vehicle. Compound was administered orally to nude mice at a dose of 25 mg/kg (Run time = 7 hr); assay type: ADME, organism-based; design: dose 25 mg/kg, route oral; conditions: mouse, in vivo, po
In short: (§6)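 Nude mice received 25 mpk in 20% aqueous hydroxypropyl-β-cyclodextrin, by the route the line gives. Serum was collected over a shortened 7-h run rather than 24 h. Each time point used sera from different animals.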

[21] = system: NIH-3T3 (Mus musculus); assay: Inhibition of tumor colony formation in soft agar
[22] = Half life was administered by using 0.4% Methyl cellulose (MC) as vehicle to nude mice at a dose of 25mpk; conditions: mouse, in vivo, 25 mg/kg
[23] = Area under curve was determined using 20%aqueous hydroxypropyl-beta-cyclodextrin (HPbetaCD) as vehicle. Compound was administered orally to nude mice at a dose of 25 mg/kg (run time 7 hr); assay type: ADME, organism-based; design: dose 25 mg/kg, route oral; conditions: mouse, in vivo, po; in short: as §6
[24] = Area under curve was determined using 20%aqueous hydroxypropyl-beta-cyclodextrin (HPbetaCD) as vehicle. Compound was administered intravenously to nude mice at a dose of 25 mg/kg (run time 7 hr); assay type: ADME, organism-based; design: dose 25 mg/kg, route intravenous; conditions: mouse, in vivo, iv; in short: as §6

O=C(CC1CCN(C(=O)Cn2cccc2)CC1)N1CCC([C@H]2c3ncc(Br)cc3CCc3cc(Cl)cc(Br)c32)CC1
IC50 [1]: 9 nM | IC50 [2]: 4.3 nM | IC50 [3]: 460 nM

NS(=O)(=O)N1CCC(CC(=O)N2CCC([C@H]3c4ncc(Br)cc4CCc4cc(Cl)cc(Br)c43)CC2)CC1
AUC [4]: 26100 ng·h/mL | AUC [5]: 5600 ng·h/mL | bioavailability [6]: 22% | Cmax [7]: 30 µM | Cmax [8]: 3.6 µM | T1/2 [9]: 1.5 h | IC50 [3]: 200 nM

NC(=O)C(=O)N1CCC(CC(=O)N2CCC([C@H]3c4ncc(Br)cc4CCc4cc(Cl)cc(Br)c43)CC2)CC1
F [10]: 166% | AUC [11]: 27100 ng·h/mL | Cmax [7]: 26.2 µM | Cmax [8]: 7.1 µM | IC50 [1]: < 10 nM | IC50 [2]: 2.7 nM | half-life [12]: 1.1 h | AUC [13]: 45000 ng·h/mL | IC50 [3]: 85 nM

CNC(=O)N1CCC(CC(=O)N2CCC([C@H]3c4ncc(Br)cc4CCc4cc(Cl)cc(Br)c43)CC2)CC1
IC50 [3]: 100 nM

CCOC(=O)CNC(=O)N1CCC(CC(=O)N2CCC([C@H]3c4ncc(Br)cc4CCc4cc(Cl)cc(Br)c43)CC2)CC1
IC50 [3]: 310 nM

NC(=O)c1cncc(C(=O)N2CCC(CC(=O)N3CCC([C@H]4c5ncc(Br)cc5CCc5cc(Cl)cc(Br)c54)CC3)CC2)c1
IC50 [1]: 21 nM | IC50 [2]: 2.2 nM | IC50 [3]: 500 nM

NC(=O)CN1CCC(CC(=O)N2CCC([C@H]3c4ncc(Br)cc4CCc4cc(Cl)cc(Br)c43)CC2)CC1
bioavailability [10]: 60.2% | AUC [11]: 20300 ng·h/mL | Cmax [7]: 30 µM | Cmax [8]: 1.94 µM | IC50 [1]: 6 nM | IC50 [14]: 2.1 nM | half-life [12]: 4 h | AUC [13]: 12200 ng·h/mL | IC50 [3]: 70 nM

O=C(CC1CCN(S(=O)(=O)c2ccccc2)CC1)N1CCC([C@H]2c3ncc(Br)cc3CCc3cc(Cl)cc(Br)c32)CC1
IC50 [2]: 76.1 nM

O=C(O)CNC(=O)N1CCC(CC(=O)N2CCC([C@H]3c4ncc(Br)cc4CCc4cc(Cl)cc(Br)c43)CC2)CC1
IC50 [3]: > 500 nM

CN(C)S(=O)(=O)N1CCC(CC(=O)N2CCC([C@H]3c4ncc(Br)cc4CCc4cc(Cl)cc(Br)c43)CC2)CC1
bioavailability [10]: 1.7% | AUC [11]: 5950 ng·h/mL | Cmax [7]: 30 µM | Cmax [8]: 0.49 µM | IC50 [1]: 9 nM | IC50 [14]: 7.8 nM | half-life [12]: 1.3 h | AUC [13]: 100 ng·h/mL | IC50 [3]: 100 nM

O=C(CC1CCN(C(=O)c2cc[n+]([O-])cc2)CC1)N1CCC([C@H]2c3ncc(Br)cc3CCc3cc(Cl)cc(Br)c32)CC1
bioavailability [15]: 14.6% | bioavailability [10]: 115% | Cmax [16]: 19.8 µM | Cmax [17]: 1.07 µM | AUC [18]: 13700 ng·h/mL | AUC [19]: 2000 ng·h/mL | AUC [11]: 13700 ng·h/mL | Cmax [7]: 19.8 µM | Cmax [8]: 9.81 µM | half-life [12]: 1.2 h | AUC [13]: 15700 ng·h/mL

NC(=O)N1CCC(CC(=O)N2CCC([C@H]3c4ncc(Br)cc4CCc4cc(Cl)cc(Br)c43)CC2)CC1 [LONAFARNIB]
bioavailability [10]: 75.8% | Cmax [17]: 16.6 µM | AUC [19]: 41400 ng·h/mL | AUC [11]: 31800 ng·h/mL | Cmax [7]: 20 µM | Cmax [8]: 8.84 µM | half-life [12]: 1.4 h | AUC [13]: 24100 ng·h/mL | IC50 [3]: 75 nM

CN(C)C(=O)C(=O)N1CCC(CC(=O)N2CCC([C@H]3c4ncc(Br)cc4CCc4cc(Cl)cc(Br)c43)CC2)CC1
bioavailability [10]: 30% | AUC [11]: 7530 ng·h/mL | AUC at 7 h [20]: 2260 ng·h/mL | Cmax [7]: 26.3 µM | Cmax [8]: 3.2 µM | IC50 [1]: 10 nM | half-life [12]: 1.04 h | IC50 [3]: 120 nM

C[C@@H](N)C(=O)N1CCC(CC(=O)N2CCC([C@H]3c4ncc(Br)cc4CCc4cc(Cl)cc(Br)c43)CC2)CC1
IC50 [1]: 39 nM | IC50 [2]: 7.9 nM | IC50 [3]: 200 nM

O=C(CC1CCN(CC(=O)N2CCOCC2)CC1)N1CCC([C@H]2c3ncc(Br)cc3CCc3cc(Cl)cc(Br)c32)CC1
IC50 [1]: 25 nM | IC50 [14]: 5.3 nM | IC50 [3]: 100 nM

N#CCC(=O)N1CCC(CC(=O)N2CCC([C@H]3c4ncc(Br)cc4CCc4cc(Cl)cc(Br)c43)CC2)CC1
bioavailability [15]: 8.6% | Cmax [16]: 23.4 µM | Cmax [17]: 0.33 µM | AUC [18]: 4090 ng·h/mL | AUC [19]: 350 ng·h/mL | IC50 [1]: < 10 nM | IC50 [21]: 120 nM | half-life [22]: 0.76 h

NCC(=O)N1CCC(CC(=O)N2CCC([C@H]3c4ncc(Br)cc4CCc4cc(Cl)cc(Br)c43)CC2)CC1
AUC [4]: 125000 ng·h/mL | AUC [5]: 5840 ng·h/mL | bioavailability [6]: 4.7% | Cmax [7]: 80 µM | Cmax [8]: 2.92 µM | T1/2 [9]: 1.4 h

C[C@H](N)C(=O)N1CCC(CC(=O)N2CCC([C@H]3c4ncc(Br)cc4CCc4cc(Cl)cc(Br)c43)CC2)CC1
IC50 [1]: 140 nM

O=C(CC1CCN(S(=O)(=O)Cc2ccccc2)CC1)N1CCC([C@H]2c3ncc(Br)cc3CCc3cc(Cl)cc(Br)c32)CC1
IC50 [1]: 350 nM | IC50 [2]: 17.1 nM

CS(=O)(=O)N1CCC(CC(=O)N2CCC([C@H]3c4ncc(Br)cc4CCc4cc(Cl)cc(Br)c43)CC2)CC1
AUC [4]: 9520 ng·h/mL | AUC [5]: 950 ng·h/mL | bioavailability [6]: 10% | Cmax [7]: 30 µM | Cmax [8]: 1.3 µM | T1/2 [9]: 0.53 h

NC(=O)CNC(=O)N1CCC(CC(=O)N2CCC([C@H]3c4ncc(Br)cc4CCc4cc(Cl)cc(Br)c43)CC2)CC1
IC50 [1]: 25 nM | IC50 [14]: 0.9 nM | IC50 [3]: 330 nM

CCN(CC)C(=O)CN1CCC(CC(=O)N2CCC([C@H]3c4ncc(Br)cc4CCc4cc(Cl)cc(Br)c43)CC2)CC1
IC50 [1]: 40 nM | IC50 [3]: 300 nM

O=C(CC1CCN(C(=O)Cn2cncn2)CC1)N1CCC([C@H]2c3ncc(Br)cc3CCc3cc(Cl)cc(Br)c32)CC1
bioavailability [10]: 19.5% | AUC at 7 h [23]: 1970 ng·h/mL | AUC at 7 h [24]: 10100 ng·h/mL | Cmax [7]: 22.6 µM | Cmax [8]: 2.15 µM | IC50 [1]: < 10 nM | half-life [12]: 0.28 h | IC50 [3]: 110 nM

O=C(O)c1cncc(C(=O)N2CCC(CC(=O)N3CCC([C@H]4c5ncc(Br)cc5CCc5cc(Cl)cc(Br)c54)CC3)CC2)c1
IC50 [1]: > 1000 nM | IC50 [2]: 0.8 nM | IC50 [3]: > 500 nM
